According to ChEMBL document CHEMBL2331327, “Bioactive abietane and ent-kaurane diterpenoids from Isodon tenuifolius” (J Nat Prod, 2013):
Residues, ends and D or L forms follow the SMILES beside them. *: point of attachment. Cbz = O=C(OCc1ccccc1)*

Assays:
[1] = tested on: RAW264.7; assay: Cytotoxicity against mouse RAW264.7 cells assessed as inhibition of cell viability after 18 hrs by MTS assay; type: cell-based; settings: raw264.7, 18 h
In short: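 RAW264.7 cells seeded at 2 × 10^5 cells/well and preincubated 24 h, then exposed to compounds (DMSO solutions) at given concentrations for 18 h. MTS added for 4 h and absorbance read at 490 nm. Viability expressed relative to untreated cells as 100%.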

[2] = tested on: RAW264.7; assay: Inhibition of nitric oxide production in LPS-stimulated mouse RAW264.7 cells measured after 18 hrs by Griess reagent based multilabel plate reader analysis; type: functional, cell-based; settings: RAW264.7, 18 h
In short: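 RAW264.7 macrophages in RPMI 1640 with 10% FBS at 2 × 10^5 cells/well, preincubated 24 h at 37 °C, 5% CO2. Then 18 h with 1 μg/mL LPS plus serial dilutions of compound (DMSO stock diluted in medium; top concentration 25 μM). Supernatant mixed 1:1 with Griess reagent, 5 min, absorbance at 570 nm, in triplicate. MG-132 as positive control.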

[3] = tested on: SW480; assay: Cytotoxicity against human SW480 cells assessed as inhibition of cell viability after 48 hrs by MTT assay; type: functional, cell-based; settings: SW480, 48 h
In short: (§1)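 Cells grown in RPMI-1640 or DMEM with 10% FBS, 37 °C, 5% CO2. Adherent lines seeded at 1 × 10^5 cells/mL and allowed 12 h to attach; suspension cells seeded just before dosing. Compounds tested at various concentrations in triplicate for 48 h; cisplatin and paclitaxel as positive controls. MTT added for 4 h at 37 °C, then lysis in 20% SDS−50% DMF and OD read at 595 nm. IC50 by Reed and Muench method.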

[4] = tested on: MCF7; assay: Cytotoxicity against human MCF7 cells assessed as inhibition of cell viability after 48 hrs by MTT assay; type: functional, cell-based; settings: MCF7, 48 h; in short: as §1
[5] = tested on: A549; assay: Cytotoxicity against human A549 cells assessed as inhibition of cell viability after 48 hrs by MTT assay; type: functional, cell-based; settings: A549, 48 h; in short: as §1
[6] = tested on: HL-60; assay: Cytotoxicity against human HL60 cells assessed as inhibition of cell viability after 48 hrs by MTT assay; type: functional, cell-based; settings: HL-60, 48 h; in short: as §1
[7] = tested on: SMMC-7721; assay: Cytotoxicity against human SMMC7721 cells assessed as inhibition of cell viability after 48 hrs by MTT assay; type: functional, cell-based; settings: SMMC-7721, 48 h; in short: as §1

IC50 [2]	Structure (SMILES)	Activity [1]	IC50 [3]	IC50 [4]	IC50 [5]	IC50 [6]	IC50 [7]
3.8 µM	C=C1C(=O)[C@]23C[C@H]1C[C@H](OC(C)=O)[C@H]2[C@]1(C)[C@@H](OC(C)=O)C[C@H](O)C(C)(C)[C@H]1C[C@@H]3OC(C)=O [ADENANTHIN C]	Non-toxic	5.1 µM	4.8 µM	> 10 µM	1.8 µM	3.2 µM
> 25 µM	C=C1[C@@H]2C[C@H](O)[C@H]3[C@@]4(C)[C@H](C[C@H](OC(C)=O)[C@]3(C2)[C@@H]1O)C(C)(C)[C@@H](OC(C)=O)C[C@@H]4O [ADENANTHIN E]	Non-toxic	> 10 µM	> 10 µM	> 10 µM	> 10 µM	> 10 µM
> 25 µM	C=C1[C@@H]2C[C@H](OC(C)=O)[C@H]3[C@]4(C)[C@@H](OC(C)=O)C[C@H](O)C(C)(C)[C@H]4C(=O)[C@H](OC(C)=O)[C@]3(C2)[C@@H]1O [ADENANTHIN J]	Non-toxic	> 10 µM	> 10 µM	> 10 µM	> 10 µM	> 10 µM
5.7 µM	C=C1C(=O)[C@@]23CC(=O)[C@@H]4C(C)(C)[C@@H](OC(C)=O)C[C@H](O)[C@@]4(C)[C@@H]2[C@@H](O)C[C@@H]1C3 [INFLEXARABDONIN E]	Non-toxic	4.6 µM	4.8 µM	6.8 µM	1.7 µM	2.2 µM
> 25 µM	CC(C)c1cc2c3c(c1)[C@H](O)C[C@H]1[C@](C)(CO)CC[C@H](O2)[C@]31C [ISOABIETENIN A]	Non-toxic	> 10 µM	> 10 µM	> 10 µM	> 10 µM	> 10 µM
> 25 µM	CC(C)[C@@]1(O)CC(=O)C2=C(C1)[C@H](O)C[C@H]1[C@](C)(CO)CCC[C@]21C [ISOABIETENIN B]	Non-toxic	> 10 µM	> 10 µM	> 10 µM	> 10 µM	> 10 µM
10.8 µM	C=C(C=O)[C@H]1C[C@@H](OC(C)=O)[C@H]2[C@@](O)(C1)[C@H](OC(C)=O)C(=O)[C@H]1C(C)(C)[C@H](O)C[C@@H](OC(C)=O)[C@@]12C [ISOABIETENIN C]	Non-toxic	> 10 µM	> 10 µM	> 10 µM	4.7 µM	> 10 µM
0.15 µM	CC(C)C[C@@H](C=O)NC(=O)[C@H](CC(C)C)NC(=O)[C@H](CC(C)C)NC(=O)OCc1ccccc1 [MG-132] (Cbz-Leu-Leu-Leu-aldehyde)	–	–	–	–	–	–
–	CC(=O)O[C@H]1C(=O)[C@@]2(C)[C@H]([C@H](OC(=O)c3ccccc3)[C@]3(O)C[C@H](OC(=O)[C@H](O)[C@@H](NC(=O)c4ccccc4)c4ccccc4)C(C)=C1C3(C)C)[C@]1(OC(C)=O)CO[C@@H]1C[C@@H]2O [PACLITAXEL]	–	0.15 µM	< 0.008 µM	< 0.008 µM	< 0.008 µM	< 0.008 µM
6.9 µM	C=C1C(=O)[C@@]23CC[C@@H]4C(C)(C)[C@H](O)CC[C@@]4(C)[C@@H]2[C@@H](O)C[C@@H]1C3 [TENUIFOLIN A]	Non-toxic	> 10 µM	> 10 µM	> 10 µM	4.7 µM	7.4 µM
> 25 µM	C=C1[C@@H]2C[C@H](O)[C@H]3[C@]4(C)CC[C@H](O)C(C)(C)[C@H]4CC[C@]3(C2)[C@@H]1O [TENUIFOLIN B]	Non-toxic	> 10 µM	> 10 µM	> 10 µM	> 10 µM	> 10 µM
> 25 µM	C=C1[C@@H]2C[C@H](OC(C)=O)[C@@H]3[C@](C2)(C(=O)C[C@@H]2C(C)(C)[C@@H](O)C[C@H](OC(C)=O)[C@]23C)[C@@H]1OC(C)=O [TENUIFOLIN C]	Non-toxic	> 10 µM	> 10 µM	> 10 µM	> 10 µM	> 10 µM
> 25 µM	C=C1[C@@H]2C[C@H](OC(C)=O)[C@H]3[C@]4(C)[C@@H](OC(C)=O)C[C@H](O)C(C)(C)[C@H]4C[C@H](O)[C@]3(C2)[C@@H]1O [TENUIFOLIN D]	Non-toxic	> 10 µM	> 10 µM	> 10 µM	> 10 µM	> 10 µM
> 25 µM	C=C1[C@@H]2C[C@H](O)[C@H]3[C@]4(C)CC[C@H](O)C(C)(C)[C@H]4C(=O)C[C@]3(C2)[C@@H]1O [TENUIFOLIN E]	Non-toxic	> 10 µM	> 10 µM	> 10 µM	> 10 µM	> 10 µM
> 25 µM	C=C1[C@@H]2C[C@H](O)[C@@H]3[C@@](CC(=O)[C@@H]4C(C)(C)[C@@H](O)C[C@H](OC(C)=O)[C@]43C)(C2)[C@@H]1O [TENUIFOLIN F]	Non-toxic	> 10 µM	> 10 µM	> 10 µM	> 10 µM	> 10 µM
> 25 µM	C=C1[C@@H]2C[C@H](OC(C)=O)[C@@H]3[C@@](CC(=O)[C@@H]4C(C)(C)[C@@H](O)C[C@H](O)[C@]43C)(C2)[C@@H]1O [TENUIFOLIN G]	Non-toxic	> 10 µM	> 10 µM	> 10 µM	> 10 µM	> 10 µM
> 25 µM	C=C1[C@@H]2CC(=O)[C@@H]3[C@@](CC(=O)[C@@H]4C(C)(C)[C@@H](O)C[C@H](OC(C)=O)[C@]43C)(C2)[C@@H]1O [TENUIFOLIN H]	Non-toxic	> 10 µM	> 10 µM	> 10 µM	> 10 µM	> 10 µM
5.8 µM	C=C1C(=O)[C@@]23CC(=O)[C@@H]4C(C)(C)[C@@H](O)C[C@H](O)[C@@]4(C)[C@@H]2[C@@H](OC(C)=O)C[C@@H]1C3 [TENUIFOLIN I]	Non-toxic	4.3 µM	3 µM	4.5 µM	0.8 µM	1.9 µM
8.8 µM	C=C1C(=O)[C@@]23CC(=O)[C@@H]4C(C)(C)[C@@H](OC(C)=O)CC[C@@]4(C)[C@@H]2[C@@H](O)[C@H](O)[C@@H]1C3 [TENUIFOLIN J]	Non-toxic	> 10 µM	> 10 µM	> 10 µM	3.8 µM	6.3 µM
> 25 µM	COC[C@@H]1C(=O)[C@]23C[C@H]1C[C@H](OC(C)=O)[C@H]2[C@@]1(C)[C@H](C(=O)[C@@H]3O)C(C)(C)[C@@H](O)C[C@@H]1O [TENUIFOLIN L]	Non-toxic	> 10 µM	> 10 µM	> 10 µM	> 10 µM	> 10 µM
> 25 µM	COC[C@H]1C(=O)[C@]23C[C@H]1C[C@H](OC(C)=O)[C@H]2[C@]1(C)[C@@H](OC(C)=O)C[C@H](O)C(C)(C)[C@H]1C(=O)[C@@H]3O [TENUIFOLIN M]	Non-toxic	> 10 µM	> 10 µM	> 10 µM	4.4 µM	> 10 µM
